From ChEMBL document CHEMBL1121898, “Potential antiestrogens. Synthesis and evaluation of mammary tumor inhibiting activity of 1,2-dialkyl-1,2-bis(3'-hydroxyphenyl)ethanes” (1981) come the findings set out here.

In assay [1] the target is T1, Estrogen receptor (Mus musculus) (UniProt O08537+P19785). As to the kind of experiment: Inhibitory activity in mouse uterine weight test at 50 ug. In kind it is functional. The method in brief: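 Antiuterotrophic (Dorfman) assay in immature 20-day-old female NMRI mice, groups of 10. Uterine growth was stimulated with estrone (0.1 μg) and the test compound was given alongside it, sc daily for 3 days in 0.1 mL olive oil. Uteri were taken 24 h after the last dose. Uterine weight is reported as means ± SD and inhibition as % of the estrone-stimulated response.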

The species entered for assay [2] is Rattus norvegicus. As to the kind of experiment: Final number of DMBA-induced hormone-dependent mammary carcinoma tumors in rats at 2.25 mg. In kind it is functional. The method, boiled down: (§1)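 Sprague-Dawley rats carrying DMBA-induced, hormone-dependent mammary adenocarcinoma, at least one tumor >140 mm², were placed in groups of ten. Compounds were given sc, with doses in mg/kg: a single daily dose Monday to Thursday and a double dose on Friday. Ovariectomy served as a comparator group. New tumors arising during the test were counted.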

The species entered for assay [3] is Rattus norvegicus. The assay can be described thus: Percent change in body weight DMBA-induced hormone-dependent mammary carcinoma tumors in rats at 2.25 mg for 7 days. Type of assay: functional.
Assay [4] is filed under the species Rattus norvegicus. The assay can be described thus: Progression of DMBA-induced hormone-dependent mammary carcinoma tumors in rats at 4.5 mg. In kind it is functional.
For assay [5], the species on record is Rattus norvegicus. The assay can be described thus: Percent change in body weight DMBA-induced hormone-dependent mammary carcinoma tumors in rats at 4.5 mg for 7 days. In kind it is functional.
The species entered for assay [6] is Rattus norvegicus. The assay can be described thus: Initial tumor number of DMBA-induced hormone-dependent mammary carcinoma in rats at 9 mg. Type of assay: functional. The method, boiled down:
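DMBA-induced, hormone-dependent mammary adenocarcinoma in SD rats. Rats bearing at least one tumor >140 mm² were placed in groups of ten. Compound was given sc as a single dose (mg/kg) daily Monday–Thursday and a double dose on Friday. Tumors were counted at the start and as new tumors; responses were scored as complete remission (not palpable), partial remission (≥50% reduction), no change or progression. Tumor area and body weight were recorded as % change.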

The target of assay [7] is T1, Estrogen receptor (Mus musculus). As to the kind of experiment: Inhibitory activity in mouse uterine weight test at 500 ug (experiment 2). Type of assay: functional. The method, boiled down:
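Immature female NMRI mice, 20 days old (14.5 ± 1.2 g), in random groups of 10. They received sc injections daily for 3 days of 0.1 mL olive oil containing test compound, with estrone 0.1 μg given to stimulate uterine growth. Uteri were removed 24 h after the last injection and weighed (mean ± SD). Result is percent inhibition of the estrone-stimulated uterine weight gain.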

For assay [8], the species on record is Rattus norvegicus. As to the kind of experiment: Final number of DMBA-induced hormone-dependent mammary carcinoma tumors in rats at 1 mg. Type of assay: functional. The method in brief:
as §1

The target of assay [9] is T1, Estrogen receptor (Mus musculus). The assay can be described thus: Estrogenic activity in uterotrophic test in mice at 0.8 ug (experiment 1). Type of assay: functional. The method, boiled down: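 Uterine growth stimulation in immature female NMRI mice, 20 days old (14.5 ± 1.2 g), 10 per group. Test compound in 0.1 mL olive oil was given sc daily for 3 days. Uteri were excised 24 h after the final injection and weighed. Effect is reported as mean ± SD.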

The test system of the next assay is MCF7. The assay can be described thus: Inhibition of estrogen receptor positive MCF-7 cell proliferation as cell number after 10 days at 10e-7 M with 10e-7 M 17-beta-estradiol. Type of assay: functional, Homo sapiens. The method in brief: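 MCF-7 cells were grown in McCoy's 5a medium with fetal bovine serum stripped by DCC (0.5 h, 45 °C). Compounds were dissolved in ethanol (final ≤0.5%) and diluted in complete medium. Cells were seeded at 5×10^4 cells/plate. On day 10, three replicate plates per group were counted by Coulter counter, three counts per plate. Percent T/C = test/control. In a retest, compounds were given at 10^-7 M with 17β-estradiol at 10^-7 or 10^-8 M.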

Structures are written as SMILES.

As usually defined, the inhibition is the percentage by which the read-out fell short of the control.

T1 sequence (O08537 whole entry, looked up): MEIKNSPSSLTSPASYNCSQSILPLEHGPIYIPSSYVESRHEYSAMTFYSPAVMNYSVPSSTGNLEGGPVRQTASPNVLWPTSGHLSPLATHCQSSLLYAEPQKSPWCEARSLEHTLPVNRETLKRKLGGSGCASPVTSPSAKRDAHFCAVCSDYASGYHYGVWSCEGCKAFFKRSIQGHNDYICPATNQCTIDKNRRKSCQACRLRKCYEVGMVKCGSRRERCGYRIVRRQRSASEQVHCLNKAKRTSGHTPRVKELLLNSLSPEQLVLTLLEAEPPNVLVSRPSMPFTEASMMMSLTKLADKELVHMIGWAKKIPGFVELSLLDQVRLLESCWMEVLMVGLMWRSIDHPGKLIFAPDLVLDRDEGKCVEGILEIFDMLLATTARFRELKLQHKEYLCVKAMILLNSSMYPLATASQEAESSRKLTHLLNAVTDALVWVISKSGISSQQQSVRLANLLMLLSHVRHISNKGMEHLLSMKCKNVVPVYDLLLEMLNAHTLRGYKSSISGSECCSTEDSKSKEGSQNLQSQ
T1 sequence (P19785 whole entry, looked up): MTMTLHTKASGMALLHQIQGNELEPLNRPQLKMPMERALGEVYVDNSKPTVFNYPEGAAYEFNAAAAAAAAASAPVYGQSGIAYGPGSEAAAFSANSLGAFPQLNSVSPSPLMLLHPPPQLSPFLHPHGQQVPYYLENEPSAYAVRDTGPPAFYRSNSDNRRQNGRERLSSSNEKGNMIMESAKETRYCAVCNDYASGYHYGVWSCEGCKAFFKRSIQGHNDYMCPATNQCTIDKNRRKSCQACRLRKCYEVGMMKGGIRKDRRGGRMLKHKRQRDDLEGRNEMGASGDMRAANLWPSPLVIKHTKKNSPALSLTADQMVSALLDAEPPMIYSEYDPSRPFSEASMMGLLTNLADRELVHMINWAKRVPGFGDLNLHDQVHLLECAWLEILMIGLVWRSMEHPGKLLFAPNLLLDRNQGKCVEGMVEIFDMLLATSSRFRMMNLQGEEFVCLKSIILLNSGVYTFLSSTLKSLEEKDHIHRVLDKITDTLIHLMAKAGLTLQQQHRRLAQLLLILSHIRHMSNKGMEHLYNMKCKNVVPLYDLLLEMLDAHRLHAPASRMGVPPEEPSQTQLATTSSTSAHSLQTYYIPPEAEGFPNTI

The molecule `CCCC(c1cccc(O)c1)C(CCC)c1cccc(O)c1` (stereo not given) came in with an inhibition in assay [1] of 43%. For the same molecule, the No. of tumors in the assay filed under Rattus norvegicus [2] came out at 17; in the assay filed under Rattus norvegicus [6] it was 22. Also, the Change is recorded as 0.4% in the assay filed under Rattus norvegicus [3] and -1.1% in the assay listed under Rattus norvegicus [5]. The Tumors in the assay listed under Rattus norvegicus [4] worked out at 36%.

For the molecule `CCC(c1cccc(O)c1)C(CC)c1cccc(O)c1` (stereo in doubt; 20), the inhibition in assay [7] stood at 40%. Further, the No. of tumors in the assay listed under Rattus norvegicus [8] amounted to 29. Further, the Effect in assay [9] stood at 11.8. The Cell number in the assay on MCF7 is reported as 5600.
